Laboratory results from publication PMC3330681 (Scientific Reports, 2012).

Key:
Type in all cases: cell-based
[1] = target: T1, GPR35 (Homo sapiens, UniProt Q9HC97); test: Tango β-arrestin translocation gene reporter assay in U2OS-GPR35-bla cells; details: for Efficacy Tango (maximal response): normalized to maximal response of zaprinast within the same plate
[2] = target: T1, GPR35; test: Dynamic mass redistribution; details: for DMR signal in DMR agonism profiling (in words): doses up to 1 mM
[3] = target: T1, GPR35; test: Receptor internalization assay; details: HT-29, 1 hr; 50 μM gentisate, 2 mM L-DOPA, 50 μM DHICA, 500 μM DOPAC, 5 μM reverse T3, 200 μM T4, 50 μM 3-nitrotyrosine
Method in brief: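 HT-29 cells (McCoy's 5a, 10% FBS, 37°C/5% CO2) were seeded on chamber slides at 10,000 cells/well for 24 hrs, then given a test compound at a fixed dose or DMSO vehicle for 1 hr at 37°C. Cells were fixed in 4% formaldehyde, permeabilized, and stained with intracellular-domain anti-GPR35 (1:500, 24 hrs) and an Alexa Fluor 594 secondary. Confocal imaging followed.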

[4] = target: T1, GPR35; test: DMR antagonist assay: SPB05142 blocking the agonist-induced DMR in HT-29 cells; details: for DMR of the agonist in the presence of 64 μM SPB05142: HT-29 cells
Method in brief: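 HT-29 cells in McCoy's 5a with 10% FBS were grown overnight to confluence on resonant waveguide biosensor plates, washed into HBSS and equilibrated 1 hr at 26°C. GPR35 antagonist pretreatment lasted 1 hr, then baseline, then agonist at a fixed dose. DMR was recorded for about 1 hr and background-corrected.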

[5] = U2OS-GPR35-bla cells, β-arrestin translocation
[6] = DMR agonism, HT-29 cells, maximal DMR amplitude within 1 hr

T1 sequence (Q9HC97 whole entry): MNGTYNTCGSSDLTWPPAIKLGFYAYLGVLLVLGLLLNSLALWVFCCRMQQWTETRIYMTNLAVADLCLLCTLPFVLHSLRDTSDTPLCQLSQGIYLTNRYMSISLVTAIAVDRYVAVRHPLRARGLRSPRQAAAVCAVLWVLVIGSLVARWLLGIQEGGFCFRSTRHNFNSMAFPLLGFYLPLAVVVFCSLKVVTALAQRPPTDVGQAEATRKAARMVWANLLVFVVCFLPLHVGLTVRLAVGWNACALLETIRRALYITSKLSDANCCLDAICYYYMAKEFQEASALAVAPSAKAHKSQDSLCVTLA

Structure (SMILES)	EC50 Tango [1, 5]	EC50 DMR [2, 6]	EC50 [1]	Efficacy Tango (maximal response) ([1]; U2OS-GPR35-bla cells)	EC50 [2]	Efficacy DMR (maximal response) ([2]; HT-29 cells)	DMR signal in DMR agonism profiling (in words) ([2]; HT-29 cells)	other results
N[C@@H](Cc1ccccc1)C(=O)O [L-Phenylalanine, L-phenylalanine]	Inactive	Inactive						
COc1cc(CC(=O)O)ccc1O [Homovanillic acid, homovanillic acid]	Inactive	Inactive						
N[C@@H](Cc1cc(I)c(Oc2cc(I)c(O)c(I)c2)c(I)c1)C(=O)O [L-Thyroxine (T4), L-thyroxine, reference compound]			> 500 µM	>20 % Zaprinast	> 500 µM	>100 pm		
COc1cc(CCN)ccc1O [3-Methoxytyramine, 3-methoxytyramine]	Inactive	Inactive						
N[C@@H](Cc1cc(I)c(O)c(I)c1)C(=O)O [3,5-Diiodo-L-tyrosine, 3,5-diiodo-L-tyrosine]	Inactive				304 ± 45 µM	254±19 pm	clear dose-dependent DMR	
CCOC(=O)Cc1ccc(O)c(OC)c1 [Ethyl homovanillate, ethyl homovanillate]		Inactive						
O=C(O)c1cc2cc(O)c(O)cc2[nH]1 [DHICA, 5,6-dihydroxyindole-2-carboxylic acid]			22.9 ± 1.6 µM	75 % Zaprinast	24.2 ± 2.7 µM	310±11 pm	clear dose-dependent and saturable DMR	GPR35 internalization [3]: obvious internalization; Activity in Tango β-arrestin translocation assay (in words) ([1]; U2OS-GPR35-bla cells): robust FRET signal
O=C(O)CCc1ccc(O)c(O)c1 [Dihydrocaffeic acid, 3-(3,4-dihydroxyphenyl)propionic acid]			186 ± 21 µM	46 % Zaprinast	342 ± 41 µM	293±12 pm	active	DMR of the agonist in the presence of 64 μM SPB05142 [4]: residual DMR signal
NC(Cc1ccc(O)cc1)C(=O)O (racemic) [DL-Tyrosine, DL-tyrosine]	Inactive	Inactive						
O=C(O)c1cc(=O)c2ccccc2[nH]1 [Kynurenic acid, reference compound]			> 500 µM	>60 % Zaprinast		203±13 pm		
N[C@@H](Cc1ccc(O)c(O)c1)C(=O)O [L-DOPA, 3,4-dihydroxy-L-phenylalanine, reference compound]	Inactive				> 500 µM	Off-target	did not reach a saturated level up to 1 mM	GPR35 internalization [3]: obvious internalization
O=C(/C=C/c1ccc(O)c(O)c1)O[C@H](Cc1ccc(O)c(O)c1)C(=O)O [Rosmarinate, rosmarinate]			169 ± 17 µM	63 % Zaprinast	29.4 ± 2.7 µM	320±11 pm	active	
CCCOc1ccccc1-c1nc2nn[nH]c2c(=O)[nH]1 [Zaprinast, reference compound]				100 % Zaprinast		250±17 pm		
OCC(O)c1ccc(O)c(O)c1 (stereo not drawn) [DHPG, 3,4-dihydroxyphenylglycol]			563 ± 67 µM	18 % Zaprinast	239 ± 37 µM	310±12 pm	active	DMR of the agonist in the presence of 64 μM SPB05142 [4]: residual DMR signal
O=C(O)Cc1ccc(O)cc1 [4-Hydroxyphenylacetate, 4-hydroxyphenylacetate]	Inactive	Inactive						
O=C([O-])/C=C/C(=O)[O-].[Na+].[Na+] [Sodium fumarate, sodium fumarate]	Inactive	Inactive						
COC(=O)c1cnn(-c2ccc(F)cc2F)c1C=NNC(=S)NC(C)(C)C [SPB05142, methyl-5-[(tert-butylcarbamothioylhydrazinylidene)-methyl]-1-(2,4-difluorophenyl)-pyrazole-4-carboxylate, reference compound]							little or no DMR signal	Activity in Tango β-arrestin translocation assay (in words) ([1]; U2OS-GPR35-bla cells): inactive; Inhibition by SPB05142 of the DMR of DOPA ([4]; HT-29, agonist at EC50 to EC80): partially inhibited; Inhibition by SPB05142 of the DMR arising from all other eleven agonists ([4]; HT-29, each agonist at EC50 to EC80): dose-dependently inhibited; IC50 Antagonist (SPB05142 to block the DMR of the agonist) ([4]; against homogentisate, HT-29): No inhibition
N[C@@H](Cc1ccc(O)c([N+](=O)[O-])c1)C(=O)O [3-Nitro-L-tyrosine, 3-nitro-L-tyrosine]			> 500 µM	>20 % Zaprinast	142 ± 27 µM	330±13 pm	robust DMR signal	Activity in Tango β-arrestin translocation assay (in words) ([1]; U2OS-GPR35-bla cells): able to result in β-arrestin translocation
O=C(O)Cc1ccc(O)c(O)c1 [DOPAC, 3,4-Dihydroxyphenylacetic acid]			106 ± 7 µM	44 % Zaprinast	> 500 µM	>200 pm	active	GPR35 internalization [3]: obvious internalization; DMR of the agonist in the presence of 64 μM SPB05142 [4]: residual DMR signal
O=C([O-])c1cc(=O)c2c(OCC(O)COc3cccc4oc(C(=O)[O-])cc(=O)c34)cccc2o1.[Na+].[Na+] [Cromolyn disodium, reference compound]				97 % Zaprinast		252±16 pm		EC50 ([1]; read-out: EC50 Tango, U2OS-GPR35-bla cells, β-arrestin translocation): 9.67 ± 0.71 µM; EC50 ([2]; read-out: EC50 DMR, DMR agonism, HT-29 cells, maximal DMR amplitude within 1 hr): 0.52 ± 0.04 µM
C[C@](N)(Cc1ccc(O)c(O)c1)C(=O)O [α-methyl-L-DOPA, reference compound]	Inactive	Inactive						
O=C(O)c1cccnc1Nc1cccc(C(F)(F)F)c1 [Niflumic acid, reference compound]				39 % Zaprinast		223±11 pm		
N[C@@H](Cc1ccc(O)cc1)C(=O)O [L-Tyrosine, L-tyrosine]	Inactive	Inactive						
N[C@@H](Cc1ccc(Oc2cc(I)c(O)c(I)c2)c(I)c1)C(=O)O [Reverse T3, 3,3′,5′-triiodothyronine]			108 ± 9 µM	108 % Zaprinast	5.89 ± 0.39 µM	276±12 pm	clear dose-dependent DMR	GPR35 internalization [3]: obvious internalization; Activity in Tango β-arrestin translocation assay (in words) ([1]; U2OS-GPR35-bla cells): full agonist
NC(Cc1ccccc1)C(=O)O (racemic) [DL-Phenylalanine, DL-phenylalanine]	Inactive	Inactive						
N[C@@H](Cc1ccc(O)c(I)c1)C(=O)O [3-Iodo-L-tyrosine, 3-iodo-L-tyrosine]	Inactive				> 500 µM	>50 pm		DMR signal at 1 mM (in words) ([2]; HT-29 cells, 1 mM): small but detectable DMR
